From article PMC7502546 (ACS chemical biology, 2020)
Like-named read-outs stand apart in the source and are kept apart here.

What was measured:
[1] = test system: CaV1.3; assay type: cell-based, rat; conditions: for percent inhibition of evoked currents (median): wild-type CaV1.3, step −80 mV to 0 mV; for percentage inhibition of CaV1.3 peak currents (median): test step to 0 mV
Procedure, shortened: (§1)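 Rat α1D (wild type or point mutants made by site-directed mutagenesis, sequence-verified) was transiently co-transfected with CaVβ3 and CaVα2δ-1 at 1:1:1 into tsA201 cells, with 1/40 (w/w) GFP. GFP-positive cells were whole-cell clamped 48 h later at 22–25 °C. External solution held 10 mM BaCl2 (pH 7.4); internal was NMG-based with 5 mM BAPTA. DMSO stocks were diluted into barium solution and perfused. Median percent inhibition was reported.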

[2] = test system: CaV1.3-T1081Y; assay: Whole-cell patch clamp, CaV1.3-T1081Y channels; assay type: cell-based, rat
Procedure, shortened: as §1

[3] = test system: CaV1.3-M1078V; assay: Whole-cell patch clamp, CaV1.3-M1078V channels; assay type: cell-based, rat; conditions: for percent inhibition of evoked currents (median): CaV1.3-M1078V
Procedure, shortened: as §1

[4] = target: CaV1.3-V1198I (Rattus norvegicus, UniProt P27732, V1198I); assay: Whole-cell patch clamp, CaV1.3-V1198I channels; assay type: cell-based; conditions: read-out: percent inhibition of evoked currents
Procedure, shortened: as §1

[5] = target: CaV1.3-M1078K (Rattus norvegicus, UniProt P27732, M1078K); assay: Whole-cell patch clamp, CaV1.3-M1078K channels; assay type: cell-based; conditions: read-out: percent inhibition of evoked currents (median)
Procedure, shortened: as §1

[6] = test system: CaV1.3-M1078I; assay: Whole-cell patch clamp, CaV1.3-M1078I channels; assay type: cell-based, rat
Procedure, shortened: as §1

[7] = target: CaV1.3-M1078L (Rattus norvegicus, UniProt P27732, M1078L); assay: Whole-cell patch clamp, CaV1.3-M1078L channels; assay type: cell-based; conditions: read-out: percent inhibition of evoked currents (median)
Procedure, shortened: as §1

[8] = target: CaV1.2 (wild-type) (Oryctolagus cuniculus, UniProt P15381); assay: Whole-cell patch clamp, wild-type CaV1.2 channels; assay type: cell-based, rabbit; conditions: rabbit, pH 7.4
[9] = target: CaV1.2-V1063M (Oryctolagus cuniculus, UniProt P15381, V1063M); assay: Whole-cell patch clamp, CaV1.2-V1063M channels; assay type: cell-based, rabbit; conditions: read-out: percent inhibition of evoked currents (median)
CaV1.2-V1063M, sequence (P15381 whole entry V1063M): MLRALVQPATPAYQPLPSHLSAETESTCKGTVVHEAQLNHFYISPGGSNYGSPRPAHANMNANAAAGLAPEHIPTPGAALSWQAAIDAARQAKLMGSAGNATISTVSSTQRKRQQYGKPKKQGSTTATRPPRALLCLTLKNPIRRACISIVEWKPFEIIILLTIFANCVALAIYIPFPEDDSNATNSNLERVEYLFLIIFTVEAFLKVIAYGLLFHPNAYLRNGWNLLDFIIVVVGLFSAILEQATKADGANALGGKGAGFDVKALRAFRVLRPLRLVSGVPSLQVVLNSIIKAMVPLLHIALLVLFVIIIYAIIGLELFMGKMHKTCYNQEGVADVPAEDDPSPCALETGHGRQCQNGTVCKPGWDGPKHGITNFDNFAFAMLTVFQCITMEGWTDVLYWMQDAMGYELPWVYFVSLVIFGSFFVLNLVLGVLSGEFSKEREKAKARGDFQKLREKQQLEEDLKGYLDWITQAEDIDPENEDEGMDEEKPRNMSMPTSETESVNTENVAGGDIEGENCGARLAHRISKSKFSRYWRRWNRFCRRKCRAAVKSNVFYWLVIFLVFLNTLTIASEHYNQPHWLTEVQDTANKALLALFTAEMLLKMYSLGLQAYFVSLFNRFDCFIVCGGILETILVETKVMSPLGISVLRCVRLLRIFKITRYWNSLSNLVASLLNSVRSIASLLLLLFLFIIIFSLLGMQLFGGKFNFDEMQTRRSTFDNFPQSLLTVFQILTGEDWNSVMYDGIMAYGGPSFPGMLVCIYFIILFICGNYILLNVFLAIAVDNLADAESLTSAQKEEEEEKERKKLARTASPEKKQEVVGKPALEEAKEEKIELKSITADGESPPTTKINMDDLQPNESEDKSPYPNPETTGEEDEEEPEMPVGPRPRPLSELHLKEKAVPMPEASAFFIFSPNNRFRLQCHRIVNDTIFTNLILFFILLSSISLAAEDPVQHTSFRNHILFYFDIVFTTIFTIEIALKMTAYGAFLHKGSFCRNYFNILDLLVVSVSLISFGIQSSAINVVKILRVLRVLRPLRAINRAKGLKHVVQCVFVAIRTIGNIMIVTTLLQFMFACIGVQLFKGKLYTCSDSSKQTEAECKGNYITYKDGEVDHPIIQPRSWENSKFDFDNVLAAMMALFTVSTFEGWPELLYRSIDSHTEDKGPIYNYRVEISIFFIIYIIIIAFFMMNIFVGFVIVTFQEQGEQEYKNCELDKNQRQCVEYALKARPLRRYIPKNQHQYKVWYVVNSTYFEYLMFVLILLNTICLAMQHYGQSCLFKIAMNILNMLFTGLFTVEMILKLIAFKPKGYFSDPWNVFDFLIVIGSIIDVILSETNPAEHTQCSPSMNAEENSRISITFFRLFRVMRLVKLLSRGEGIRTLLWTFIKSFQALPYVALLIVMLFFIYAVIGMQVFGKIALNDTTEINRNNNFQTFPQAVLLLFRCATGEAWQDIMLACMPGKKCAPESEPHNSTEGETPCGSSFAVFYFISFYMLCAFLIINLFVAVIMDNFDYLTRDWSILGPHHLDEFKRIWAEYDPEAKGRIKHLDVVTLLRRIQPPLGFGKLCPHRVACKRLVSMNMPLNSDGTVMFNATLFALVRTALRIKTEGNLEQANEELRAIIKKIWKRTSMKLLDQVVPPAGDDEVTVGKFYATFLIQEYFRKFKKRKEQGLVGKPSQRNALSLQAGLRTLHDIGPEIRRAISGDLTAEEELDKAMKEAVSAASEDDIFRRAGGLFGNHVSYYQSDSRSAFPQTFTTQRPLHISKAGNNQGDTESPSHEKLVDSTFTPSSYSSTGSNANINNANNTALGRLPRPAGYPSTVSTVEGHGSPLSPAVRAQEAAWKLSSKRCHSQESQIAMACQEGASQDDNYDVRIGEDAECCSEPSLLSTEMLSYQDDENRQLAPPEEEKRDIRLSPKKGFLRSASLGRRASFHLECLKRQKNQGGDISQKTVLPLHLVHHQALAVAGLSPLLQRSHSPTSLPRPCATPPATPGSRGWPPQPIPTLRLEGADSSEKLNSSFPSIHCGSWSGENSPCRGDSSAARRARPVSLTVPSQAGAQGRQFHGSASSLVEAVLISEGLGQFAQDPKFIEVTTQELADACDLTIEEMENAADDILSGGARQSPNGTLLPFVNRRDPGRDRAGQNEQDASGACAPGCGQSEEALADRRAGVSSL
CaV1.2-V1063M, sequence (P54287 whole entry partner): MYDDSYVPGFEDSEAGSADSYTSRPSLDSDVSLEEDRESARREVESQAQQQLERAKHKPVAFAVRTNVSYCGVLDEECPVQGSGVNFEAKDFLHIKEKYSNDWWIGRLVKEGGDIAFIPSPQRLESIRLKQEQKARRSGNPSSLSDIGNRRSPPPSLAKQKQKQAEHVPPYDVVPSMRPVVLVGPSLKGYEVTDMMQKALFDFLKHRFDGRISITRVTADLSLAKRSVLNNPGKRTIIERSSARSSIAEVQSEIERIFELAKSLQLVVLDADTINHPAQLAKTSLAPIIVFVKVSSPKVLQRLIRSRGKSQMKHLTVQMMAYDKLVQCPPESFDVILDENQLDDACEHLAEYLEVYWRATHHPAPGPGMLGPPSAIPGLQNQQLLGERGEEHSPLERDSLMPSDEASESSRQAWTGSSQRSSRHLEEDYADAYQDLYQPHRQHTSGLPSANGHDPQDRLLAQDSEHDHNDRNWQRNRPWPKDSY
CaV1.2-V1063M, sequence (P54290 25-944 partner limits assumed): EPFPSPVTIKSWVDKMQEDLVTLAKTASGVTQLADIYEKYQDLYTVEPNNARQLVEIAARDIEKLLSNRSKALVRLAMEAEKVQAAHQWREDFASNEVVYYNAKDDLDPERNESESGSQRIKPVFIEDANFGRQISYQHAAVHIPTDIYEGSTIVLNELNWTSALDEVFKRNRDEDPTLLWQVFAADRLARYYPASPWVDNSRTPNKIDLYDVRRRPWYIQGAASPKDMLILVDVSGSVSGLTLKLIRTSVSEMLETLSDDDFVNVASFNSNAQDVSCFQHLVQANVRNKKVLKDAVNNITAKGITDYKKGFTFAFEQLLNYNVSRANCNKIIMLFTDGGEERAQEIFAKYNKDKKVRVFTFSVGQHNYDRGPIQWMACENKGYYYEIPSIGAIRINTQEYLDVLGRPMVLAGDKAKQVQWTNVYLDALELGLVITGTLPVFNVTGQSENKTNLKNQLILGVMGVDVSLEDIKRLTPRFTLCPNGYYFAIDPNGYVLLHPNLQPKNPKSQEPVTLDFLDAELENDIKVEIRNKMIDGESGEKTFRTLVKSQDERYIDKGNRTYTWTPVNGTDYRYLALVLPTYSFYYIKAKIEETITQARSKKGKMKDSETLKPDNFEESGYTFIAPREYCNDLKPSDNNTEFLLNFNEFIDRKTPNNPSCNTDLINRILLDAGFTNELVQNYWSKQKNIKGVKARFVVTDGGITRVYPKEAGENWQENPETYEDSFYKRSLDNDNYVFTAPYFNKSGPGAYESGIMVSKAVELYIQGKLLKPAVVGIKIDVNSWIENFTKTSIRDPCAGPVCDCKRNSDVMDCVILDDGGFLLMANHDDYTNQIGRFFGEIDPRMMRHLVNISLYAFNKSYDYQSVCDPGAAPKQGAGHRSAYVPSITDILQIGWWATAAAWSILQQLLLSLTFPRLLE
CaV1.2-V1063M, sequence (P54290 945-1091 partner limits assumed): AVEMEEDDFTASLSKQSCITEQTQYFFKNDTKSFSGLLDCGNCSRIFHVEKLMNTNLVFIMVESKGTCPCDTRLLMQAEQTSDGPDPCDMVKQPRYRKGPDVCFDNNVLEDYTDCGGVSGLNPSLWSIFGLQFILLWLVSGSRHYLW

[10] = target: CaV1.2-I1183V (Oryctolagus cuniculus, UniProt P15381, I1183V); assay: Whole-cell patch clamp, CaV1.2-I1183V channels; assay type: cell-based, rabbit; conditions: read-out: percent inhibition of evoked currents
CaV1.2-I1183V, sequence (P15381 whole entry I1183V): as the sequence (P15381 whole entry V1063M) above, with M1063V, I1183V counted along it
CaV1.2-I1183V, sequence (P54287 whole entry partner): as the sequence (P54287 whole entry partner) above
CaV1.2-I1183V, sequence (P54290 25-944 partner limits assumed): as the sequence (P54290 25-944 partner limits assumed) above
CaV1.2-I1183V, sequence (P54290 945-1091 partner limits assumed): as the sequence (P54290 945-1091 partner limits assumed) above

[11] = target: CaV1.2-V1063M+I1183V (Oryctolagus cuniculus, UniProt P15381, I1183V/V1063M); assay: Whole-cell patch clamp, CaV1.2-V1063M+I1183V channels; assay type: cell-based, rabbit; conditions: read-out: percent inhibition of evoked currents
[12] = target: CaV1.2-V1063I (Oryctolagus cuniculus, UniProt P15381, V1063I); assay: Whole-cell patch clamp, CaV1.2-V1063I channels; assay type: cell-based, rabbit; conditions: read-out: percent inhibition of evoked currents (median)
[13] = target: CaV1.2-V1063L (Oryctolagus cuniculus, UniProt P15381, V1063L); assay: Whole-cell patch clamp, CaV1.2-V1063L channels; assay type: cell-based, rabbit; conditions: read-out: percent inhibition of evoked currents (median)
[14] = target: CaV1.2-V1063K (Oryctolagus cuniculus, UniProt P15381, V1063K); assay: Whole-cell patch clamp, CaV1.2-V1063K channels; assay type: cell-based, rabbit
[15] = target: CaV1.3 LTCCs (Rattus norvegicus, UniProt P27732); assay: Equilibrium binding / displacement of 3H2-SKP004D11 in HEK293 membranes
CaV1.3 LTCCs, sequence (P27732 921-1530 limits assumed): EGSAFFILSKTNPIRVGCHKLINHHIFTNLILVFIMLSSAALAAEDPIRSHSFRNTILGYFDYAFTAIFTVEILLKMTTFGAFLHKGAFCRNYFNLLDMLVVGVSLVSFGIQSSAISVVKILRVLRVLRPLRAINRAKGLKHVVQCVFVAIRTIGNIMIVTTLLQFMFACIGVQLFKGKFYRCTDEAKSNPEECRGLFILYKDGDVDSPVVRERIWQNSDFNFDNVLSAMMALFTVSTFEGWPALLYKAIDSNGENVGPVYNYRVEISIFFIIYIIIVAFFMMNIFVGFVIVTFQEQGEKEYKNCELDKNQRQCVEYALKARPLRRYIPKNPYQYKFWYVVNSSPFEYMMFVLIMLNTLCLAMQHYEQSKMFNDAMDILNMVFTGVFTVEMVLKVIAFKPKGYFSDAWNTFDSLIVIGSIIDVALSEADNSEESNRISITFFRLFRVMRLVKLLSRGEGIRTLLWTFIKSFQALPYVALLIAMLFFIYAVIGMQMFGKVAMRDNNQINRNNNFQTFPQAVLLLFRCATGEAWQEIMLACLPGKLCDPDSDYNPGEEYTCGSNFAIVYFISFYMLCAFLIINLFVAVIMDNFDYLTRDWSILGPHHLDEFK
Procedure, shortened: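 Membranes came from HEK-293 cells stably expressing CaV1.3 α1D/β3/α2δ-1. They were washed in 40 mM HEPES, 100 mM NaCl, pH 8.0, homogenized on ice, and pelleted three times at 100,000 × g, 4 °C. Each reaction held 3.0 nM tritiated pyrimidinetrione ligand, 0.1–0.4 mg/mL protein, and unlabeled competitor, incubated 90 min at room temperature. Samples were filtered on GF/C and scintillation counted. Nonspecific binding used a saturating cold ligand. Ki came from a Langmuir fit plus Cheng-Prusoff; Kd came from a Scatchard plot (n = 4).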

[16] = test system: Cav1.3 calcium channels in adult SN dopaminergic (DA) neurons; assay: Voltage clamp of acutely isolated SN dopaminergic neurons from WT mice; assay type: cell-based
Procedure, shortened: (§2)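 SN dopaminergic neurons were acutely isolated from brain slices of young adult (P25) wild-type or CaV1.3 ([…]) knockout mice. Whole-cell voltage clamp used Ba2+ as charge carrier, with voltage ramps from −70 mV to +30 mV. Test compound was applied at 5 μM and 50 μM on wild-type cells and 50 μM on knockout cells. Maximum calcium permeability was compared by Mann-Whitney test.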

[17] = test system: SN dopaminergic neuron from an adult Cav1.3-KO mouse; assay: Voltage clamp of SN dopaminergic neurons from Cav1.3-KO mouse; assay type: cell-based; conditions: cp-PYT 50 μM; CaV1.3 knockout mouse
Procedure, shortened: as §2

[18] = test system: SN dopaminergic neurons; assay type: cell-based, mice; conditions: cp-PYT 50 μM; ex vivo brain slice
Procedure, shortened: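 Ex vivo brain slices from young adult mice were used. SN dopaminergic neurons were whole-cell patched and filled through the pipette with Alexa568 (20 μM) and Fluo-4 (200 μM). Two-photon laser scanning microscopy imaged Ca2+ along a dendrite while somatic voltage was recorded, before and after test compound application. Fluo-4 fluorescence was normalized to baseline (F0).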

[19] = test system: SN dopaminergic neurons; assay: mito-roGFP mitochondrial oxidant stress in ex vivo brain slices; assay type: cell-based, mouse
[20] = test system: CaV1.3 channels; conditions: micromolar concentrations; cited from earlier work
[21] = test system: CaV1.3 channels; conditions: magnitude and selectivity dependent on auxiliary β subunit; cited from earlier work
[22] = rodents; cited from earlier work
[23] = test system: CaV1.3 channels over CaV1.2 channels; conditions: cited from earlier work
[24] = target: CaV1.2 (Oryctolagus cuniculus, UniProt P15381); assay: Whole-cell patch clamp, wild-type CaV1.2 channels; assay type: cell-based, rabbit; conditions: read-out: percent inhibition of evoked currents (median)

## O=C1CC(=O)N(C2CCCC2)C(=O)N1CCc1cccc(Cl)c1 [cp-PYT, 1-(3-chlorophenethyl)-3-cyclopentylpyrimidine-2,4,6-trione]
[1]; 100 μM cp-PYT
  percent inhibition of evoked currents (median): 60%
[1]; cp-PYT 10 μM, VH −50 mV
  percentage inhibition of CaV1.3 peak currents (median): 46%
[1]; cp-PYT 10 μM, VH −80 mV
  percentage inhibition of CaV1.3 peak currents (median): 26%
[1]; cp-PYT 10 μM, step back to −80 mV
  tail current kinetics / channel deactivation rates: did not alter
[1]; cp-PYT 50 μM, step back to −80 mV
  tail current kinetics: slowed
[2]; 100 μM cp-PYT
  percent inhibition of evoked currents (median): 2%
[3]; 100 μM cp-PYT
  percent inhibition of evoked currents (median): 4%
[3]; cp-PYT (100 μM) in text
  tail currents in M1078V mutant channels: slowing of tail currents persisted
[4]
  inhibition at 100 µM: 45%
[5]
  inhibition at 100 µM: 58%
[6]; 100 μM cp-PYT
  percent inhibition of evoked currents (median): 37%
[7]
  inhibition at 100 µM: 31%
[8]
  inhibition at 100 µM: 21%
[9]
  inhibition at 100 µM: 47%
[10]
  inhibition at 100 µM: 12%
[11]
  inhibition at 100 µM: 32%
[12]
  inhibition at 100 µM: 48%
[13]
  inhibition at 100 µM: 35%
[14]; read-out: percent inhibition of evoked currents
  inhibition at 100 µM: 40%
[15]; equilibrium membrane binding
  displacement of tritiated D11 binding: displaced
[16]; cp-PYT 5 μM, voltage ramps −70 mV to +30 mV, WT mice
  inhibition of whole cell Ba2+ currents: modest inhibition
[16]; cp-PYT 50 μM, WT mouse
  inhibition of whole cell Ba2+ currents: inhibition
[17]
  effect on whole cell Ba2+ currents: no effect
[18]
  dendritic Ca2+ oscillations: significantly reduced
  effect on pacemaking: no effect
[19]; cp-PYT 50 μM bath application
  mitochondrial oxidant stress: significantly diminished
[20]
  deactivation of tail currents: slowed
[21]
  inhibition of CaV1.3 channels: did inhibit
[22]
  reinstatement of alcohol- and cocaine-seeking: disrupt
[23]
  selectivity for inhibition of CaV1.3 channels over CaV1.2 channels: highly selective

## COC(=O)C1=C(C)NC(C)=C(C(=O)OC(C)C)C1c1cccc2nonc12 (centres unmarked) [isradipine, reference compound]
[1]; 5 μM isradipine
  percent inhibition of evoked currents (median): 90%
[1]; isradipine 100 nM (Fig. 4a legend), VH −50 mV
  percentage inhibition of CaV1.3 peak currents (median): 92%
[1]; isradipine 100 nM (Fig. 4a legend), VH −80 mV
  percentage inhibition of CaV1.3 peak currents (median): 43%
[2]; 5 μM isradipine
  percent inhibition of evoked currents (median): 1%
[3]; 5 μM isradipine
  percent inhibition of evoked currents (median): 78%
[4]
  inhibition at 5 µM: 94%
[5]
  inhibition at 5 µM: 88%
[6]; 5 μM isradipine
  percent inhibition of evoked currents (median): 85%
[7]
  inhibition at 5 µM: 69%
[24]
  inhibition at 5 µM: 78%
[9]
  inhibition at 5 µM: 92%
[10]
  inhibition at 5 µM: 95%
[11]
  inhibition at 5 µM: 93%
[12]
  inhibition at 5 µM: 91%
[13]
  inhibition at 5 µM: 95%
[14]; read-out: percent inhibition of evoked currents (median)
  inhibition at 5 µM: 72%
[15]
  Ki: 68 nM
[15]; displacement by isradipine
  fraction of 3H2-D11 binding not displaced: ~ 20%
[19]; isradipine 1 μM
  mitochondrial oxidant stress: diminished
[22]
  reinstatement of alcohol- and cocaine-seeking: disrupt
